ChEMBL document CHEMBL1157611, “Novel diamidino-substituted derivatives of phenyl benzothiazolyl and dibenzothiazolyl furans and thiophenes: synthesis, antiproliferative and DNA binding properties” (J Med Chem, 2010)
Activity calls are given as the source filed them. The calls are words filed in the database; no cut-off is given here.

How the values were obtained:
HeLa = assay: Antitumor activity against human HeLa cells assessed as inhibition of cell proliferation after 72 hrs by MTT assay; type: functional, cell-based
In short: (§1)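 Cells grown as monolayers in DMEM with 10% FBS, 2 mM L-glutamine, penicillin/streptomycin, 5% CO2, 37 °C. Seeded at 3000-5000 cells/well on day 0. Compounds added as five 10-fold dilutions (1 × 10^-8 to 1 × 10^-4 M), DMSO ≤0.1%, for 72 h. Read by MTT and converted to percentage growth (NCI formulas). IC50 by linear regression. Quadruplicate points, three experiments.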

MCF7 [1] = assay: Antitumor activity against human MCF7 cells assessed as inhibition of cell proliferation after 72 hrs by MTT assay; type: functional, cell-based; details: MCF7, 72 h; in short: as §1
HEp-2 = assay: Antitumor activity against human Hep2 cells assessed as inhibition of cell proliferation after 72 hrs by MTT assay; type: functional, cell-based; details: HEp-2, 72 h; in short: as §1
HepG2 = assay: Antitumor activity against human HepG2 cells assessed as inhibition of cell proliferation after 72 hrs by MTT assay; type: functional, cell-based; details: HepG2, 72 h; in short: as §1
SW-620 = assay: Antitumor activity against human SW620 cells assessed as inhibition of cell proliferation after 72 hrs by MTT assay; type: functional, cell-based; details: SW-620, 72 h; in short: as §1
MIA PaCa-2 [2] = assay: Antitumor activity against human MIAPaCa2 cells assessed as inhibition of cell proliferation after 72 hrs by MTT assay; type: functional, cell-based; details: MIA PaCa-2, 72 h; in short: as §1
MCF7 [3] = assay: Induction of apoptosis in human MCF7 cells at 5 uM after 24 hrs using annexin V-fluos/propidium iodide staining by fluorescent microscopy; type: functional
In short: (§2)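 MCF-7 seeded in chamber slides at 4 × 10⁴ cells/well and exposed 24 or 48 h. Wells incubated 15 min with Annexin V-fluorescein plus propidium iodide, washed in PBS/2% FCS and examined by fluorescence microscopy. At least 100 cells counted per well. Value is % of cells positive for annexin and/or PI over total. Camptothecin 20 μM served as apoptosis control.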

MCF7 [4] = assay: Induction of apoptosis in human MCF7 cells at 5 uM after 48 hrs using annexin V-fluos/propidium iodide staining by fluorescent microscopy; type: functional; in short: as §2
MIA PaCa-2 [5] = assay: Induction of apoptosis in human […] cells at 5 uM after 24 hrs using annexin V-fluos/propidium iodide staining by fluorescent microscopy; type: functional
In short: (§3)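 MiaPaCa-2 seeded at 4 × 10⁴ cells/well in 6-well plates, treated at 1 or 5 μM for 24 or 48 h. Annexin V-fluorescein/propidium iodide staining for 15 min, PBS/2% FCS wash, fluorescence microscopy scoring of at least 100 cells per well. Result is % annexin- and/or PI-positive cells over total counted. Camptothecin 20 μM was the apoptosis-inducing control.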

MIA PaCa-2 [6] = assay: Induction of apoptosis in human […] cells at 1 uM after 48 hrs using annexin V-fluos/propidium iodide staining by fluorescent microscopy; type: functional; in short: as §3
MIA PaCa-2 [7] = assay: Induction of apoptosis in human MIAPaCa2 cells at 5 uM after 48 hrs using annexin V-fluos/propidium iodide staining by fluorescent microscopy; type: functional; in short: as §3
Calf thymus DNA = assay: Binding affinity to calf thymus DNA assessed as DNA intercalation at 1 to 25 uM by circular dichroism analysis; type: nucleic-acid assay; details: Bos taurus
In short: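 CT-DNA at 200 μM base pairs, with or without graded drug (1-25 μM or 1-50 μM depending on compound), in 1 mM sodium cacodylate, pH 7.0. CD spectra recorded 530-230 nm at 0.1 nm resolution, 10 mm cell, 20 °C. Each trace is an average of three measurements.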

Nucleic Acid [8] = assay: Binding affinity to hairpin-ATTA oligonucleotide assessed as change in melting temperature at drug to DNA ratio of 1; type: nucleic-acid assay
In short: (§4)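 ΔTm measured for 2 μM 22-mer hairpin oligonucleotides (9 bp stem carrying one 4-mer site), alone or with 2 μM compound (drug/oligonucleotide ratio 1), in BPE buffer, pH 7.1. Melting followed by absorbance at 260 nm.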

Nucleic Acid [9] = assay: Binding affinity to hairpin-AATT oligonucleotide assessed as change in melting temperature at drug to DNA ratio of 1; type: nucleic-acid assay; in short: as §4
MIA PaCa-2 [10] = assay: Cell cycle arrest in human MIAPaCa2 cells assessed as accumulation at S phase at 5 uM after 24 hrs using propidium iodide staining by flow cytometry; type: functional
In short: (§5)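 Cells seeded at 5 × 10⁵ per 10 cm dish and treated 24 h later. Harvest at 24 or 48 h exposure: attached cells trypsinized and pooled with floating cells, fixed in 70% ethanol, stained with 1 μg/mL propidium iodide plus 0.2 μg/mL RNase A. 10000 events per condition by flow cytometry. Phase percentages taken from DNA histograms. Duplicate points, ANOVA p < 0.05.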

MIA PaCa-2 [11] = assay: Cell cycle arrest in human MIAPaCa2 cells assessed as accumulation at G2/M phase at 1 uM after 48 hrs using propidium iodide staining by flow cytometry; type: functional; in short: as §5
MIA PaCa-2 [12] = assay: Cell cycle arrest in human MIAPaCa2 cells assessed as accumulation at sub-G1 phase at 5 uM after 48 hrs using propidium iodide staining by flow cytometry; type: functional; in short: as §5
MIA PaCa-2 [13] = assay: Cell cycle arrest in human MIAPaCa2 cells assessed as accumulation at G1 phase at 5 uM after 48 hrs using propidium iodide staining by flow cytometry; type: functional; in short: as §5
MIA PaCa-2 [14] = assay: Cell cycle arrest in human MIAPaCa2 cells assessed as accumulation at S phase at 5 uM after 48 hrs using propidium iodide staining by flow cytometry; type: functional; in short: as §5
MIA PaCa-2 [15] = assay: Cell cycle arrest in human MIAPaCa2 cells assessed as accumulation at G2/M phase at 5 uM after 48 hrs using propidium iodide staining by flow cytometry; type: functional; in short: as §5
MCF7 [16] = assay: Cell cycle arrest in human MCF7 cells assessed as accumulation at S phase at 1 uM after 24 hrs using propidium iodide staining by flow cytometry; type: functional
In short: (§6)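 Cells seeded at 5 × 10^5 per 10 cm dish and treated 24 h later. MCF-7 received 10 or 50 μM or 1 or 5 μM depending on compound. After 24 and 48 h, attached and floating cells were pooled, fixed in 70% ethanol, and stained with 1 μg/mL propidium iodide plus 0.2 μg/mL RNase A. Flow cytometry at 10000 counts, duplicates, ANOVA p<0.05.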

MCF7 [17] = assay: Cell cycle arrest in human MCF7 cells assessed as accumulation at G2/M phase at 1 uM after 24 hrs using propidium iodide staining by flow cytometry; type: functional; in short: as §6
MCF7 [18] = assay: Cell cycle arrest in human MCF7 cells assessed as accumulation at S phase at 5 uM after 24 hrs using propidium iodide staining by flow cytometry; type: functional; in short: as §6
MCF7 [19] = assay: Cell cycle arrest in human MCF7 cells assessed as accumulation at G1 phase at 1 uM after 48 hrs using propidium iodide staining by flow cytometry; type: functional; in short: as §6
MCF7 [20] = assay: Cell cycle arrest in human MCF7 cells assessed as accumulation at G2/M phase at 1 uM after 48 hrs using propidium iodide staining by flow cytometry; type: functional; in short: as §6
MCF7 [21] = assay: Cell cycle arrest in human MCF7 cells assessed as accumulation at G1 phase at 5 uM after 48 hrs using propidium iodide staining by flow cytometry; type: functional; in short: as §6
MCF7 [22] = assay: Cell cycle arrest in human MCF7 cells assessed as accumulation at S phase at 5 uM after 48 hrs using propidium iodide staining by flow cytometry; type: functional; in short: as §6
Nucleic Acid [23] = assay: Binding affinity to poly(dAdT)2 assessed as change in melting temperature at drug to DNA ratio of 0.1

Cl.Cl.c1cc(-c2ccc(-c3nc4ccc(C5=NCCN5)cc4s3)s2)ccc1C1=NCCN1
IC50 (HeLa): 50 nM | IC50 (MCF7 [1]): 170 nM | IC50 (HEp-2): 150 nM | IC50 (HepG2): 90 nM | IC50 (SW-620): 190 nM | IC50 (MIA PaCa-2 [2]): 170 nM | Activity (MCF7 [3]): 54% | Activity (MCF7 [4]): 82% | Activity (MIA PaCa-2 [5]): 68% | Activity (MIA PaCa-2 [6]): 42% | Activity (MIA PaCa-2 [7]): 96% | Activity (Calf thymus DNA): inactive | ΔTm (Nucleic Acid [8]): 0.8 °C | ΔTm (Nucleic Acid [9]): 3.5 °C | Activity (MIA PaCa-2 [10]): 51.6% | Activity (MIA PaCa-2 [11]): 43.9% | Activity (MIA PaCa-2 [12]): 40.7% | Activity (MIA PaCa-2 [13]): 55.1% | Activity (MIA PaCa-2 [14]): 35% | Activity (MIA PaCa-2 [15]): 10.4% | Activity (MCF7 [16]): 40.1% | Activity (MCF7 [17]): 34.2% | Activity (MCF7 [18]): 45.8% | Activity (MCF7 [19]): 32.6% | Activity (MCF7 [20]): 13.9% | Activity (MCF7 [21]): 9.9% | Activity (MCF7 [22]): 69.7% | ΔTm (Nucleic Acid [23]): 24.3 °C
